According to ChEMBL document CHEMBL4130442, “Design, synthesis and structure-activity relationship studies of a focused library of pyrimidine moiety with anti-proliferative and anti-metastasis activities in triple negative breast cancer” (Eur J Med Chem, 2017):
Active and inactive are the calls of the source. The rule behind the calls is not given here.

Assays:
[1] = target: T1, Platelet-derived growth factor receptor beta (Homo sapiens, UniProt P09619); experiment: Inhibition of PDGFRbeta (unknown origin) using ATP and enzyme substrate by kinase-glo Plus luminescence kinase assay
MDA-MB-231 [2] = experiment: Induction of autophagy in human MDA-MB-231 cells assessed as change in p62 protein level at 5 uM incubated for 24 hrs by Western blot method relative to untreated control; format: functional
How it was run: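 Cells grown in DMEM with 10% FBS under 5% CO2 and treated 24 h across a range of concentrations. Adherent and floating cells were pooled and lysed in Hepes 50 mM pH 7.4 / 1% Triton X-100 buffer with phosphatase and protease inhibitors, 4 °C for 1 h. Equal protein was run on 10-15% SDS-PAGE, blotted to PVDF, probed with Beclin-1, p62 and LC3 antibodies and detected by ECL.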

MDA-MB-231 [3] = experiment: Induction of autophagy in human MDA-MB-231 cells assessed as change in Beclin-1 protein level at 10 uM incubated for 24 hrs by Western blot method relative to untreated control; format: functional
How it was run: (§1)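 MDA-MB-231 cells were exposed for 24 h. Adherent and floating cells were pooled and lysed for 1 h at 4 °C in 50 mM Hepes pH 7.4 with 1% Triton X-100, orthovanadate, NaF, EDTA, PMSF, aprotinin and leupeptin. After 12,000 rpm clearing, equal protein was run on 10-15% SDS-PAGE and blotted to PVDF. Detection used HRP-ECL, with β-actin as loading control and densitometric quantification.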

MDA-MB-231 [4] = experiment: Induction of autophagy in human MDA-MB-231 cells assessed as change in LC3-2 protein level at 2.5 uM incubated for 24 hrs by Western blot method relative to untreated control; format: functional
How it was run: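 MDA-MB-231 cells (ATCC; DMEM, 10% FBS, 5% CO2) were treated 24 h over a concentration series. Adherent and floating cells were pooled and lysed 1 h at 4 °C (50 mM Hepes pH 7.4, 1% Triton X-100, phosphatase/protease inhibitors). Equal protein was run on 10-15% SDS-PAGE, transferred to PVDF, probed for Beclin-1, p62 and LC3 with HRP/ECL detection, and normalised to β-actin.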

[5] = target: T1, Platelet-derived growth factor receptor beta; experiment: Inhibition of PDGFRbeta in human MDA-MB-231 cells assessed as Akt Thr305 phosphorylation level at 2.5 uM incubated for 24 hrs by Western blot relative to untreated control; format: cell-based
How it was run: (§2)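 Cells were treated 24 h at several concentrations. Pooled adherent and floating cells were lysed in Hepes 50 mM pH 7.4 / 1% Triton X-100 buffer with vanadate, NaF, EDTA, PMSF, aprotinin and leupeptin. Equal protein was run on 10-15% SDS-PAGE and blotted to PVDF. PDGFR-β-AKT-ULK1 pathway phospho-proteins were probed and detected by ECL, with β-actin as loading control.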

[6] = target: T1, Platelet-derived growth factor receptor beta; experiment: Inhibition of PDGFRbeta in human MDA-MB-231 cells assessed as ULK Ser317 phosphorylation level at 10 uM incubated for 24 hrs by Western blot relative to untreated control; format: cell-based; how it was run: as §2
[7] = target: T1, Platelet-derived growth factor receptor beta; experiment: Inhibition of PDGFRbeta in human MDA-MB-231 cells assessed as ULK Ser555 phosphorylation level at 2.5 uM incubated for 24 hrs by Western blot relative to untreated control; format: cell-based; how it was run: as §2
[8] = target: T1, Platelet-derived growth factor receptor beta; experiment: Inhibition of PDGFRbeta in human MDA-MB-231 cells assessed as ULK Ser555 phosphorylation level at 5 uM incubated for 24 hrs by Western blot relative to untreated control; format: cell-based; how it was run: as §2
MDA-MB-231 [9] = experiment: Effect on total mTOR protein level in human MDA-MB-231 cells at 2.5 uM incubated for 24 hrs by Western blot relative to untreated control; format: ADME, cell-based; conditions: mda-mb-231, 24 h; how it was run: as §1
MDA-MB-231 [10] = experiment: Effect on total mTOR protein level in human MDA-MB-231 cells at 5 uM incubated for 24 hrs by Western blot relative to untreated control; format: ADME, cell-based; conditions: mda-mb-231, 24 h; how it was run: as §1
MDA-MB-231 [11] = experiment: Effect on total ULK1 protein level in human MDA-MB-231 cells at 2.5 uM incubated for 24 hrs by Western blot relative to untreated control; format: ADME, cell-based; conditions: mda-mb-231, 24 h; how it was run: as §1
MDA-MB-231 [12] = experiment: Induction of autophagy in human MDA-MB-231 cells assessed as change in Beclin-1 protein level at 2.5 uM incubated for 24 hrs in absence of PDGFRbeta siRNA by Western blot method relative to untreated control; format: functional; how it was run: as §1
[13] = target: T1, Platelet-derived growth factor receptor beta; experiment: Inhibition of PDGFRbeta in human MDA-MB-231 cells assessed as PDGFRbeta Tyr740 phosphorylation level at 2.5 uM incubated for 24 hrs in presence of control siRNA by Western blot relative to untreated control; format: cell-based
How it was run: (§3)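 Cells were transfected with control or PDGFR-β siRNA, then treated with 2.5 μM compound for 24 h. PDGFR-β-AKT-ULK1 pathway phospho-proteins were assessed by western blot: lysis in Hepes pH 7.4 / Triton buffer, 10-15% SDS-PAGE, PVDF, ECL detection, β-actin as loading control.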

[14] = target: T1, Platelet-derived growth factor receptor beta; experiment: Inhibition of PDGFRbeta in human MDA-MB-231 cells assessed as mTOR Ser2448 phosphorylation level at 2.5 uM incubated for 24 hrs in presence of control siRNA by Western blot relative to untreated control; format: cell-based; how it was run: as §3
[15] = target: T1, Platelet-derived growth factor receptor beta; experiment: Inhibition of PDGFRbeta in human MDA-MB-231 cells assessed as ULK Ser555 phosphorylation level at 2.5 uM incubated for 24 hrs in absence of PDGFRbeta siRNA by Western blot relative to untreated control; format: cell-based; how it was run: as §3
MDA-MB-231 [16] = experiment: Activation of ERK in human MDA-MB-231 cells assessed as ERK phosphorylation level at 2.5 to 10 uM incubated for 24 hrs by immunofluorescence assay; format: cell-based
How it was run: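 MDA-MB-231 cells (ATCC; DMEM, 10% FBS, 5% CO2) were treated, blocked in PBS with 1.5% goat serum, then given p-ERK antibody (1:200 in PBS with 1% BSA) overnight at 4 °C. TRITC-labelled secondary antibody followed for 1 h at room temperature. Nuclear fluorescence was read by microscopy.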

MDA-MB-231 [17] = experiment: Effect on total c-Raf protein level in human MDA-MB-231 cells at 5 uM incubated for 24 hrs in presence of PDGFRbeta siRNA by Western blot relative to untreated control; format: cell-based; conditions: mda-mb-231, 24 h
[18] = target: T1, Platelet-derived growth factor receptor beta; experiment: Inhibition of PDGFRbeta in human MDA-MB-231 cells assessed as C-Raf Ser259 phosphorylation level at 2.5 uM incubated for 24 hrs in presence of PDGFRbeta siRNA by Western blot relative to untreated control; format: cell-based
[19] = target: T1, Platelet-derived growth factor receptor beta; experiment: Inhibition of PDGFRbeta in human MDA-MB-231 cells assessed as C-Raf Ser338 phosphorylation level at 2.5 uM incubated for 24 hrs in presence of PDGFRbeta siRNA by Western blot relative to untreated control; format: cell-based
[20] = target: T2, Mitogen-activated protein kinase; ERK1/ERK2 (Homo sapiens) (UniProt P27361+P28482); experiment: Inhibition of ERK1/2 in human MDA-MB-231 cells assessed as ERK1/2 Thr202/Tyr204 phosphorylation level at 2.5 uM incubated for 24 hrs in presence of PDGFRbeta siRNA by Western blot relative to untreated control; format: cell-based
[21] = target: T2, Mitogen-activated protein kinase; ERK1/ERK2 (Homo sapiens); experiment: Inhibition of ERK1/2 in human MDA-MB-231 cells assessed as ERK1/2 Thr202/Tyr204 phosphorylation level at 10 uM incubated for 24 hrs in presence of PDGFRbeta siRNA by Western blot relative to untreated control; format: cell-based

T1 sequence (P09619 whole entry): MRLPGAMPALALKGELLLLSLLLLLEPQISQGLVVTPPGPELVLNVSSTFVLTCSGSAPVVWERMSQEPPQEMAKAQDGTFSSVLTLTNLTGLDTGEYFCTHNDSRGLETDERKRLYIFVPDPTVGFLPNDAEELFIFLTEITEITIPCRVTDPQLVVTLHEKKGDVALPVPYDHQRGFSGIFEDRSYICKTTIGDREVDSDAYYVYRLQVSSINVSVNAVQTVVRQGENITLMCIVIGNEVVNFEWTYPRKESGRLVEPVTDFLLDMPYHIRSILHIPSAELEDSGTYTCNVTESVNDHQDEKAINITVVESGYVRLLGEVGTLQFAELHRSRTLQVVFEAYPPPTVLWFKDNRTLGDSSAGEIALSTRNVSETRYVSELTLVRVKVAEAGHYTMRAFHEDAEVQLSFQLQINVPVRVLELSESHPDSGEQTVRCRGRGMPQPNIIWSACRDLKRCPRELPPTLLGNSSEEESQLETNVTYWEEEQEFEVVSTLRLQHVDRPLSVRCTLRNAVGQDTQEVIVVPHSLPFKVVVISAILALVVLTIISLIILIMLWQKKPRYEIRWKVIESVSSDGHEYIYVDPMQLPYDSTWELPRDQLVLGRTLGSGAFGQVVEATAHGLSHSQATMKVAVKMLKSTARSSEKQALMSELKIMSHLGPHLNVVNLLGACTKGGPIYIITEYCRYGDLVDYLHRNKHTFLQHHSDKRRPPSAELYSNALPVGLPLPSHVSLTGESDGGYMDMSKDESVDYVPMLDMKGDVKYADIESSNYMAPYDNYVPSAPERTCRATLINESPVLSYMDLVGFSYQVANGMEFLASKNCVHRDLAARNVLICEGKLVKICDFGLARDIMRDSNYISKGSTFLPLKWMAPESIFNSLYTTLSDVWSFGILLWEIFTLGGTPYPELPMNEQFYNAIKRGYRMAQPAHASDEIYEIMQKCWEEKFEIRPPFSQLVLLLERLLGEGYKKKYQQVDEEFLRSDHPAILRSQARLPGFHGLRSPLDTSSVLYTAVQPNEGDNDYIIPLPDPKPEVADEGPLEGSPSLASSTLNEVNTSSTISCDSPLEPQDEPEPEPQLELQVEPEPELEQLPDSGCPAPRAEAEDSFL
T2 sequence (P27361 whole entry, looked up): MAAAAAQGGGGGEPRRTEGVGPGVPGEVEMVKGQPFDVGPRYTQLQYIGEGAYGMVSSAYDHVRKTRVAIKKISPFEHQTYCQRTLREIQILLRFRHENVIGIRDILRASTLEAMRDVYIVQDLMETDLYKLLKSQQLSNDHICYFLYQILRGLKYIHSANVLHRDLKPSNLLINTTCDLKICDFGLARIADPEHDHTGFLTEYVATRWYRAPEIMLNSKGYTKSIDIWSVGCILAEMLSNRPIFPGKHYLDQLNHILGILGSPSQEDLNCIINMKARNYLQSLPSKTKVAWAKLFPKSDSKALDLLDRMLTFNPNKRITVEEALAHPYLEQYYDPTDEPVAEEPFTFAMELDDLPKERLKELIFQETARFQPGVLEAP
T2 sequence (P28482 whole entry, looked up): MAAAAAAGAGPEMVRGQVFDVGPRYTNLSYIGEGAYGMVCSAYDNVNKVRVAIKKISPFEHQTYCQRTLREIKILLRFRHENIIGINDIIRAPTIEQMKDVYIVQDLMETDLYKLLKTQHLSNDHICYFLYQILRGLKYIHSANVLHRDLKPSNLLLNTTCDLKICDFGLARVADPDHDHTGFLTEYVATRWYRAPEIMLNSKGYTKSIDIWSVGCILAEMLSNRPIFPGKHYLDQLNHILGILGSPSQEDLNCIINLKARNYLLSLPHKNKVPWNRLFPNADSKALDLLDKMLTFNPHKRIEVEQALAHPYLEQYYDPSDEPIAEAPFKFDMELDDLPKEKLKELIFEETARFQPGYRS

COc1cccc(Nc2cc(N3CCN(C(=O)Nc4ccc(C(F)(F)F)cc4)CC3)ncn2)c1
IC50 [1]: 7.8 µM
fold change (FC) (MDA-MB-231 [2]): 0.43
fold change (FC) (MDA-MB-231 [3]): 3.2
fold change (FC) (MDA-MB-231 [4]): 2.5
fold change (FC) [5]: 0.95
fold change (FC) [6]: 3.2
fold change (FC) [7]: 4.5
fold change (FC) [8]: 4.2
fold change (FC) (MDA-MB-231 [9]): 0.37
fold change (FC) (MDA-MB-231 [10]): 0.31
fold change (FC) (MDA-MB-231 [11]): 0.89
fold change (FC) (MDA-MB-231 [12]): 4.02
fold change (FC) [13]: 0.08
fold change (FC) [14]: 0.26
fold change (FC) [15]: 3.67
Activity (MDA-MB-231 [16]): Active
fold change (FC) (MDA-MB-231 [17]): 0.82
fold change (FC) [18]: 0.95
fold change (FC) [19]: 0.85
fold change (FC) [20]: 1.05
fold change (FC) [21]: 2.38
